According to ChEMBL document CHEMBL3272254, “Inhibition of squalene synthetase by farnesyl pyrophosphate analogues” (J Med Chem, 1977):
Calls of active or inactive are those of the source. The rule behind the calls is not given here.

Assays:
[1] = target: T1, Squalene synthase ERG9 (Saccharomyces cerevisiae (strain ATCC 204508 / S288c) (Baker's yeast)) (UniProt P29704); assay: Inhibition of Baker's yeast squalene synthetase assessed as incorporation of [1-3H]farnesyl pyrophosphate into squalene at 2 to 6 uM after 2 mins by liquid scintillation spectrometer analysis
T1 sequence (whole entry): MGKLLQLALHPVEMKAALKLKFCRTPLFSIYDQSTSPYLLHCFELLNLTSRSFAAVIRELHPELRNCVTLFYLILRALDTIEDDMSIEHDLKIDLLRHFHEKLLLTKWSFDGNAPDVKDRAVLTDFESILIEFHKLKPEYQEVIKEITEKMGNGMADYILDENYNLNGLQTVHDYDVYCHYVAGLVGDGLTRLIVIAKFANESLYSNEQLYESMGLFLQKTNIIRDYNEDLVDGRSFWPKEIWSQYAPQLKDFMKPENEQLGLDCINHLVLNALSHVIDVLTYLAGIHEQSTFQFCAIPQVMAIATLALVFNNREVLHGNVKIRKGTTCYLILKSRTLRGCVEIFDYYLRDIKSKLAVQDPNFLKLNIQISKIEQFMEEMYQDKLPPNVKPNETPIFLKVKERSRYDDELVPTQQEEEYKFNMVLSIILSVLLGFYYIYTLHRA
In short: (§1)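 Enzyme: yeast […] from sonicated baker's yeast, high-speed supernatant precipitated at 30–55% ammonium sulfate, dialyzed in 100 mM K phosphate pH 7.0 with 20 mM 2-mercaptoethanol. Assay in 1 ml at 37 °C, started with enzyme (1.34 mg/ml protein): [1-3H]FPP 1–10 µM, 10 mM MgCl2, 1.6 mM NADPH, 50 mM K phosphate pH 7.5. Squalene recovered by minicolumn and scintillation counted. Each point done in at least two independent experiments.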

[2] = target: T1, Squalene synthase ERG9 (Saccharomyces cerevisiae (strain ATCC 204508 / S288c) (Baker's yeast)); assay: Inhibition of Baker's yeast squalene synthetase assessed as incorporation of [1-3H]farnesyl pyrophosphate into squalene up to 20 uM after 2 mins by liquid scintillation spectrometer analysis; in short: as §1
[3] = target: T1, Squalene synthase ERG9 (Saccharomyces cerevisiae (strain ATCC 204508 / S288c) (Baker's yeast)); assay: Competitive inhibition of Baker's yeast squalene synthetase using [1-3H]farnesyl pyrophosphate as substrate by Lineweaver-Burk graphic analysis; in short: as §1
[4] = target: T1, Squalene synthase ERG9 (Saccharomyces cerevisiae (strain ATCC 204508 / S288c) (Baker's yeast)); assay: Inhibition of Baker's yeast squalene synthetase using [1-3H]farnesyl pyrophosphate as substrate at 4 uM preincubated for up to 5 hrs before substrate addition by liquid scintillation spectrometer analysis
[5] = target: T1, Squalene synthase ERG9 (Saccharomyces cerevisiae (strain ATCC 204508 / S288c) (Baker's yeast)); assay: Mixed type inhibition of Baker's yeast squalene synthetase using [1-3H]farnesyl pyrophosphate as substrate by Lineweaver-Burk graphic analysis; in short: as §1

CC(C)=CCC/C(C)=C/CC/C(C)=C/COP(=O)(O)OP(=O)(O)O
inhibition [1]: Active

CC(C)=CCC/C(C)=C/CC/C(C)=C(\C)COP(=O)(O)OP(=O)(O)O
inhibition [1]: Active | inhibition [2]: inactive

CC(C)=CCC/C(C)=C/COP(=O)(O)OP(=O)(O)O
inhibition [3]: Active | inhibition [1]: Active | inhibition [2]: inactive

CC(C)=CCC/C(C)=C/CC/C=C(/I)COP(=O)(O)OP(=O)(O)O
inhibition [3]: Active | inhibition [4]: Active | inhibition [2]: inactive

CC(C)=CCC/C(C)=C/CCC#CCOP(=O)(O)OP(=O)(O)O
inhibition [5]: Active | inhibition [4]: Active | inhibition [2]: inactive

CC(C)CCCC(C)CCCC(C)CCOP(=O)(O)OP(=O)(O)O (stereo not given)
inhibition [3]: Active | inhibition [2]: inactive

CC/C(=C\COP(=O)(O)OP(=O)(O)O)CC/C=C(\C)CCC=C(C)C
inhibition [3]: Active | inhibition [1]: Active | inhibition [2]: inactive

CC(C)=CCC/C(C)=C/CC/C=C/COP(=O)(O)OP(=O)(O)O
inhibition [5]: Active | inhibition [4]: Active | inhibition [2]: inactive

C/C(=C\COP(=O)(O)OP(=O)(O)O)CCCC(C)CCCC(C)C (stereo not given)
inhibition [3]: Active | inhibition [2]: inactive

CSC(C/C=C(\C)CCC=C(C)C)/C(C)=C/COP(=O)(O)OP(=O)(O)O (stereo not given)
inhibition [3]: Active | inhibition [4]: Active | inhibition [2]: inactive

CC(C)=CCC/C(C)=C/CC/C(I)=C\COP(=O)(O)OP(=O)(O)O
inhibition [3]: Active | inhibition [4]: Active | inhibition [2]: inactive

C/C(=C\COP(=O)(O)OP(=O)(O)O)CCCC(C)CCCC(C)CCCC(C)C (mixture of isomers)
inhibition [3]: Active | inhibition [2]: inactive
